From PMC7302971 (Bioorganic chemistry, 2020)

Legend:
GLUT1 = target: T1, GLUT1 (Homo sapiens, UniProt P11166); experiment: GLUT transport inhibition assay in hxt0 yeast cells; assay type: cell-based
T1 sequence (P11166 1-492): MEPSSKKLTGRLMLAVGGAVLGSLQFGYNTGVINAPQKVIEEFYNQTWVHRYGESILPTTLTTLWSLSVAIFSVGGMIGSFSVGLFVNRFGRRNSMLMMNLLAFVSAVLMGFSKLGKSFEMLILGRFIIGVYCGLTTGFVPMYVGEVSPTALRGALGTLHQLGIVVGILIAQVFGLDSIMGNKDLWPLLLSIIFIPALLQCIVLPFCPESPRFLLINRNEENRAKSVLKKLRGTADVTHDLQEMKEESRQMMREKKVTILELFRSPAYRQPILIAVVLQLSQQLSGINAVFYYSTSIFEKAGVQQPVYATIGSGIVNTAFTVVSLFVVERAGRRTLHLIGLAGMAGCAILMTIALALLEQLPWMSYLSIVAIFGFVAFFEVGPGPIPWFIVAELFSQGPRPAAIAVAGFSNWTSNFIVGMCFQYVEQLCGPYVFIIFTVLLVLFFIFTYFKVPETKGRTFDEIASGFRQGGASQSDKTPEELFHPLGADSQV
In short: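 hxt0 yeast (VW4000fgy1) expressing human GLUT1 was grown at 30 °C in SC-uracil, first on 2% maltose, then on 2% glucose. Cells were PBS-washed (pH 7.4) to OD600 ~10. Test compound was varied from 0.1 to 100 μM. Uptake of 5 mM 14C-glucose ran 10 min and was stopped with ice-cold quench buffer (pH 5.5). Cells were filtered and counted by scintillation.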

GLUT4 = target: T2, GLUT4 (Homo sapiens, UniProt P14672); experiment: GLUT transport inhibition assay in hxt0 yeast cells; assay type: cell-based; settings: 50 μM compound, 5 mM C14-glucose
T2 sequence (P14672 1-509): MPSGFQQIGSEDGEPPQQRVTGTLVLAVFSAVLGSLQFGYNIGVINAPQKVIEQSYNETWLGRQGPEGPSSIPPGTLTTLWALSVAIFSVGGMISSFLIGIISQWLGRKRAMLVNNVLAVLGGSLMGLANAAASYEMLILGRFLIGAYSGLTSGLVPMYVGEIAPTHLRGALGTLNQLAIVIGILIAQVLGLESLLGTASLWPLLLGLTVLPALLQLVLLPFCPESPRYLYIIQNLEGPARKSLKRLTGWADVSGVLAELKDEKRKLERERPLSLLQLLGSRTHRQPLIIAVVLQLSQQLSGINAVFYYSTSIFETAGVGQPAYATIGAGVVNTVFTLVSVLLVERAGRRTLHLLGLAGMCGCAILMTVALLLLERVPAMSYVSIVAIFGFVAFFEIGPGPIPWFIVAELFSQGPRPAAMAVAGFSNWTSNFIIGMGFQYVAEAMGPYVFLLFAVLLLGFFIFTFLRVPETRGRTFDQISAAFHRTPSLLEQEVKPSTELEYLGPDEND
In short: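 Human GLUT4 was expressed in VW4000fgy1erg4 yeast (1% maltose, then 0.2% glucose, SC-uracil). GLUT5 was expressed in VW4000 (YEP with 2% maltose and G418, then 2% fructose). PBS-washed cells were exposed to 50 μM test compound. Uptake of 14C-glucose (5 mM, GLUT4) or 14C-fructose (10 mM, GLUT5) ran 10 min, followed by quench, filtration and scintillation counting. Activity was relative to 1% DMSO and to saturating phloretin (GLUT4) or MSNBA (GLUT5). Triplicates.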

O=C(CN1C(=O)SC(=Cc2ccccn2)C1=O)Nc1nc2ccccc2s1 [Compound P19, N-(benzo[d]thiazol-2-yl)-2-(2,4-dioxo-5-(pyridin-2-ylmethylene)thiazolidin-3-yl)acetamide] was tested, and the IC50 (GLUT1) was 28.2 µM and the “relative transport activity of GLUT4” value (GLUT4) was “ineffective”.
